Legend:
Type in all cases: functional, cell-based
P388 = test: Anticancer activity against mouse P388 cells assessed as reduction in cell viability measured after 48 hrs by SRB assay; settings: P388, 48 h
Outline: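 Suspension cells seeded at 10^4 cells/well and exposed 48 h to compound at 0.1–50 μM, dissolved in DMSO (less than 0.05%). Ellipticine served as positive control. Then washed, TCA-fixed, stained with 0.4% SRB in 1% acetic acid. Protein-bound dye extracted and absorbance read at 515 nm; IC50 taken.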

KB = test: Anticancer activity against human KB cells assessed as reduction in cell viability measured after 72 hrs by SRB assay
Outline: (§1)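 Adherent cells seeded at 10^4 cells/well and exposed 72 h to compound at 0.1–50 μM, dissolved in DMSO (less than 0.05%). Ellipticine served as positive control. Afterwards cells washed, fixed with TCA, stained with 0.4% SRB in 1% acetic acid. Bound dye extracted and OD read at 515 nm; IC50 derived.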

HT-29 = test: Anticancer activity against human HT-29 cells assessed as reduction in cell viability measured after 72 hrs by SRB assay; settings: HT-29, 72 h; outline: as §1
MCF7 = test: Anticancer activity against human MCF7 cells assessed as reduction in cell viability measured after 72 hrs by SRB assay; settings: MCF7, 72 h; outline: as §1
A549 = test: Anticancer activity against human A549 cells assessed as reduction in cell viability measured after 72 hrs by SRB assay; settings: A549, 72 h; outline: as §1
[1] = Anticancer activity against rat ASK cells assessed as reduction in cell viability measured after 72 hrs by SRB assay; outline: as §1
[2] = Anticancer activity against human KKU-M213 cells assessed as reduction in cell viability measured after 72 hrs by SRB assay; settings: KKU-M213, 72 h; outline: as §1
HuCC-A1 = test: Anticancer activity against human HuCCa1 cells assessed as reduction in cell viability measured after 72 hrs by SRB assay; settings: HuCC-A1, 72 h; outline: as §1
[3] = Anticancer activity against human KKU055 cells assessed as reduction in cell viability measured after 72 hrs by SRB assay; outline: as §1

IC50 (P388)	IC50 (KB)	IC50 (HT-29)	IC50 (MCF7)	IC50 (A549)	SMILES	IC50 [1]	IC50 [2]	IC50 (HuCC-A1)	IC50 [3]
4.38 µM	25 µM	7.08 µM	3.95 µM	25.1 µM	C=C1CC[C@@H]2[C@](C)(COC(C)=O)[C@H](OC(C)=O)CC[C@@]2(C)[C@@H]1C[C@H](SC(=S)N1CCc2ccccc2C1)C1=CCOC1=O	20.1 µM	5.59 µM	7.19 µM	5.55 µM
4.58 µM	21.4 µM	7.91 µM	5.68 µM	29.5 µM	C=C1CC[C@@H]2[C@](C)(COC(C)=O)[C@H](OC(C)=O)CC[C@@]2(C)[C@@H]1C[C@H](SC(=S)N1CCN(Cc2ccc3c(c2)OCO3)CC1)C1=CCOC1=O	14.9 µM	7.51 µM	11.6 µM	9.75 µM
3.4 µM	22.7 µM	9.18 µM	3.92 µM	23.4 µM	C=C1CC[C@@H]2[C@](C)(COC(C)=O)[C@H](OC(C)=O)CC[C@@]2(C)[C@@H]1C[C@H](SC(=S)N1CCN(C(=O)C2COc3ccccc3O2)CC1)C1=CCOC1=O (stereo partly specified)	25.5 µM	6.16 µM	17.3 µM	5.59 µM
4.06 µM	24.8 µM	6.73 µM	3.75 µM	22.5 µM	C=C1CC[C@@H]2[C@](C)(COC(C)=O)[C@H](OC(C)=O)CC[C@@]2(C)[C@@H]1C[C@H](SC(=S)N(Cc1ccccc1)C(C)C)C1=CCOC1=O	20.3 µM	5.52 µM	8.64 µM	5.29 µM
2.17 µM	25.3 µM	6.22 µM	0.59 µM	6.94 µM	C=C1CC[C@@H]2[C@](C)(COC(C)=O)[C@H](OC(C)=O)CC[C@@]2(C)[C@@H]1C[C@H](SC(=S)N(C)Cc1ccccc1)C1=CCOC1=O	6.92 µM	4.83 µM	8.63 µM	1.36 µM
5.75 µM	6 µM	4.93 µM	2.56 µM	22.1 µM	C=C1CC[C@@H]2[C@](C)(COC(C)=O)[C@H](OC(C)=O)CC[C@@]2(C)[C@@H]1C[C@H](SC(=S)N1CCN(c2ccc(O)cc2)CC1)C1=CCOC1=O	4.74 µM	4.91 µM	4.88 µM	5.29 µM
4.85 µM	33.6 µM	15.3 µM	5.46 µM	29.1 µM	C=C1CC[C@@H]2[C@](C)(COC(C)=O)[C@H](OC(C)=O)CC[C@@]2(C)[C@@H]1C[C@H](SC(=S)N1CCC(Cc2ccccc2)CC1)C1=CCOC1=O	28.5 µM	6.76 µM	19.7 µM	6.42 µM
36.5 µM	> 50 µM	> 50 µM	42.3 µM	> 50 µM	C=C1CC[C@@H]2[C@](C)(COC(C)=O)[C@H](OC(C)=O)CC[C@@]2(C)[C@@H]1C[C@H](SC(=S)N1CCN(C(c2ccccc2)c2ccccc2)CC1)C1=CCOC1=O	> 50 µM	> 50 µM	> 50 µM	> 50 µM
22.6 µM	> 50 µM	> 50 µM	21.7 µM	> 50 µM	C=C1CC[C@@H]2[C@](C)(COC(C)=O)[C@H](OC(C)=O)CC[C@@]2(C)[C@@H]1C[C@H](SC(=S)N1CCN(C(c2ccccc2)c2ccc(Cl)cc2)CC1)C1=CCOC1=O (stereo partly specified)	> 50 µM	> 50 µM	> 50 µM	27.7 µM
4.31 µM	6.92 µM	4.53 µM	0.84 µM	18 µM	C=C1CC[C@@H]2[C@](C)(COC(C)=O)[C@H](OC(C)=O)CC[C@@]2(C)[C@@H]1C[C@H](SC(=S)N1CCN(c2ncccn2)CC1)C1=CCOC1=O	7.2 µM	5.3 µM	5.73 µM	5.3 µM
5.33 µM	18.1 µM	9.63 µM	5.6 µM	29.8 µM	C=C1CC[C@@H]2[C@](C)(COC(C)=O)[C@H](OC(C)=O)CC[C@@]2(C)[C@@H]1C[C@H](SC(=S)N1CCc2ccccc2C1c1ccccc1)C1=CCOC1=O (stereo partly specified)	23.4 µM	6.81 µM	9.39 µM	6.44 µM
5.74 µM	5.96 µM	4.14 µM	2.93 µM	14.8 µM	C=C1CC[C@@H]2[C@](C)(COC(C)=O)[C@H](OC(C)=O)CC[C@@]2(C)[C@@H]1C[C@H](SC(=S)N1CCOCC1)C1=CCOC1=O	9.25 µM	5.16 µM	4.79 µM	5.24 µM
4.3 µM	23.5 µM	8.08 µM	6.53 µM	28.9 µM	C=C1CC[C@@H]2[C@](C)(COC(C)=O)[C@H](OC(C)=O)CC[C@@]2(C)[C@@H]1C[C@H](SC(=S)N1CCN(c2ccccc2)CC1)C1=CCOC1=O	15.6 µM	6.47 µM	9.59 µM	9.27 µM
5.85 µM	17.1 µM	4.29 µM	2.48 µM	9.42 µM	C=C1CC[C@@H]2[C@](C)(COC(C)=O)[C@H](OC(C)=O)CC[C@@]2(C)[C@@H]1C[C@H](SC(=S)N(CC)Cc1ccncc1)C1=CCOC1=O	18 µM	5.66 µM	7.07 µM	4.05 µM
4.94 µM	8.66 µM	6.54 µM	4.76 µM	22.9 µM	C=C1CC[C@@H]2[C@](C)(COC(C)=O)[C@H](OC(C)=O)CC[C@@]2(C)[C@@H]1C[C@H](SC(=S)N(Cc1ccccc1)Cc1ccccc1)C1=CCOC1=O	7.22 µM	5.67 µM	7.64 µM	6.02 µM
3.59 µM	25.7 µM	6.14 µM	0.68 µM	11.6 µM	C=C1CC[C@@H]2[C@](C)(COC(C)=O)[C@H](OC(C)=O)CC[C@@]2(C)[C@@H]1C[C@H](SC(=S)N(C)Cc1ccc(F)cc1)C1=CCOC1=O	16.9 µM	5.15 µM	7.78 µM	3.04 µM
5.5 µM	19.4 µM	8.29 µM	6.06 µM	27.8 µM	C=C1CC[C@@H]2[C@](C)(COC(C)=O)[C@H](OC(C)=O)CC[C@@]2(C)[C@@H]1C[C@H](SC(=S)N1CCN(c2ccc(C)cc2)CC1)C1=CCOC1=O	28 µM	6.49 µM	17.5 µM	14.8 µM
5.74 µM	18.9 µM	7.06 µM	6.05 µM	27.9 µM	C=C1CC[C@@H]2[C@](C)(COC(C)=O)[C@H](OC(C)=O)CC[C@@]2(C)[C@@H]1C[C@H](SC(=S)N1CCN(c2ccccc2F)CC1)C1=CCOC1=O	9.53 µM	5.22 µM	8.63 µM	9.39 µM
14.3 µM	42.5 µM	> 50 µM	24.2 µM	> 50 µM	C=C1CC[C@@H]2[C@](C)(COC(C)=O)[C@H](OC(C)=O)CC[C@@]2(C)[C@@H]1C[C@H](SC(=S)N1CCN(C(c2ccc(F)cc2)c2ccc(F)cc2)CC1)C1=CCOC1=O	> 50 µM	29.2 µM	> 50 µM	28.3 µM
6.52 µM	31.7 µM	8.91 µM	8.48 µM	32 µM	C=C1CC[C@@H]2[C@](C)(CO)[C@H](O)CC[C@@]2(C)[C@@H]1C/C=C1/C(=O)OC[C@H]1O [ANDROGRAPHOLIDE]	34.8 µM	9.36 µM	23.6 µM	17.7 µM
4.8 µM	> 50 µM	13.7 µM	5.56 µM	32.8 µM	C=C1CC[C@@H]2[C@](C)(COC(C)=O)[C@H](OC(C)=O)CC[C@@]2(C)[C@@H]1C[C@H](SC(=S)N1CCN(Cc2ccc(Cl)cc2)CC1)C1=CCOC1=O	26.2 µM	6.76 µM	21.6 µM	6.22 µM
6.64 µM	28.1 µM	21.6 µM	7.95 µM	> 50 µM	C=C1CC[C@@H]2[C@](C)(COC(C)=O)[C@H](OC(C)=O)CC[C@@]2(C)[C@@H]1C/C=C1/C(=O)OC[C@H]1OC(C)=O	22.5 µM	14.8 µM	20.1 µM	5.02 µM
5.76 µM	17.8 µM	6.58 µM	4.72 µM	28.5 µM	C=C1CC[C@@H]2[C@](C)(COC(C)=O)[C@H](OC(C)=O)CC[C@@]2(C)[C@@H]1C[C@H](SC(=S)N1CCN(c2ccccc2OC)CC1)C1=CCOC1=O	14.3 µM	5.59 µM	8.08 µM	7.62 µM

SMILES	IC50 (P388)	IC50 (KB)	IC50 (HT-29)	IC50 (MCF7)	IC50 (A549)	IC50 [1]	IC50 [2]	IC50 (HuCC-A1)	IC50 [3]
Cc1c2ccncc2c(C)c2c1[nH]c1ccccc12 [ELLIPTECINE]	1.79 µM	1.92 µM	2.16 µM	1.79 µM	2.25 µM	2.19 µM	1.81 µM	2.43 µM	2.43 µM

Source: ChEMBL document CHEMBL4622915, “Design and synthesis of C-12 dithiocarbamate andrographolide analogues as an anticancer agent” (Bioorg Med Chem Lett, 2020)
